Rad51 HR inh: human RAD51 strand exchange inhibitors, primary screen, biochemical, fluorescence. hRad51 DNA strand exchange, fluorescence dequenching. inhibition, % at 10 µM. hit rate 0.085% among 200,000. AID 1385, 2008;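 active means inhibition above 40% at the single screening dose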;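 further: 0% = DMSO control wells and 100% = blanks with heterologous ssDNA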
Target sequence (Q06609 whole entry, looked up): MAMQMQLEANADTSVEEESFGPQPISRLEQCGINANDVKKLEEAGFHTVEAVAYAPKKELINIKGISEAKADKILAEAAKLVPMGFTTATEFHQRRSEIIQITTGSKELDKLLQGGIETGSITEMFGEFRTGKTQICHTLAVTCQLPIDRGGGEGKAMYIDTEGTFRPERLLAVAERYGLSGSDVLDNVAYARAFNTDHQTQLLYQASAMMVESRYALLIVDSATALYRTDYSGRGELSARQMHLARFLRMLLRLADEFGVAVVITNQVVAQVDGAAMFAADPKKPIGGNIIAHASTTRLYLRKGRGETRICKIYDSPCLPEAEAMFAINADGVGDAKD
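System: human Rad51 nucleoprotein filaments preassembled on unlabelled ssDNA. Reagent: labelled 47-mer dsDNA for strand exchange. Schedule: 30-min compound preincubation and 15-min exchange, both room temperature. Measured by: FRET fluorescence dequenching, excitation 485 nm, emission 520 nm. Read-out: Fluorescence-based percent inhibition, control- and blank-normalised. Benchmarks: plate controls and plate blanks.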
zVAD death inh: inhibitors of zVAD-triggered necroptosis, primary screen, L929 cells; L929 zVAD necroptosis rescue, ATP luminescence, 24 h; with zVAD 60 µM; viability rescue, % at 10 µM; hit rate 0.38% among 220,000; AID 1377, 2008;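 active means activation, scaled between plate controls, above about 75%, limit read from the data; inactive means activation under that limit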;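 further: 0% = zVAD with DMSO and 100% = DMSO alone without zVAD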
PERK inhibitor: block of dimerizer-induced PERK translation repression, primary screen, PERK inhibitor project, CHO PERK-DD cells, SEAP luminescence, HTS; hit rate 0.17% among 220,000; CHO PERK-DD fusion, SEAP luminescence translation reporter; inhibition, % at 5.6 µM;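 active means inhibition above the mean inhibition of all tested compounds plus 3 SD, set separately per screening campaign, cut at about 2.9% in these data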;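 further: PERK kinase domain activated by AP20187 dimerizer at 100 nM; 0% = DMSO with dimerizer and 100% = rapamycin at 8.4 µM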
TNF necrop inh: inhibitors of TNF-alpha triggered necroptosis, primary screen, cell-based, Jurkat FADD-/-, single concentration; hit rate 0.068% among 220,000; Jurkat FADD-/- TNF necroptosis rescue, ATP luminescence, 24 h; 0 = TNF only, 100 = no-TNF cells; AID 463075, 2010; activation (protection from cell death), % at 10 µM;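 active means activation, meaning protection from cell death, of at least 50% relative to plate controls; inactive means activation below 50%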;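 further: necroptosis triggered by 40 ng/mL TNF-alpha added together with compound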
HMGR II inh: inhibitors of E. faecalis class II HMGR, primary screen, biochemical, Enterococcus faecalis; AID 1066, 2008; inhibition, % at 10 µM; HMG-CoA reductase (Enterococcus faecalis, mvaE); purified E. faecalis HMGR, NADPH absorbance 340 nm kinetic; hit rate 0.41% among 190,000;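 active means inhibition above a set limit, the median over all tested compounds plus 3 SD, cut at about 9.5% in these data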;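 further: enzyme runs in reverse so mevalonate oxidation gives rising NADPH absorbance; 0% = complete reaction with DMSO and 100% = background rate lacking mevalonate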
zVAD necrop conf: inhibitors of zVAD-triggered necroptosis in L929, confirmation, L929 cells, duplicate runs. shares compounds with zVAD death inh. L929 zVAD-induced necroptosis rescue, ATP luminescence, 24 h. activation (protection from necroptosis), % at 10 µM. hit rate 16% among 760;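 active means mean protection from necroptosis of at least 50% over duplicate tests; inactive means mean protection below 50%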;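 further: 0% = cells with zVAD alone and 100% = vehicle cells without zVAD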
* hit, by the source's call; nt = no result given. Hits are enriched below; roughly 1% of the tested compounds scored in any of these assays.

SMILES	Rad51 HR inh	zVAD death inh	PERK inhibitor	TNF necrop inh	HMGR II inh	zVAD necrop conf
Cc1ccc(N2C(=O)C3ON(c4ccccc4)C(CC(C)C)C3C2=O)cc1 (centres undefined)	-1	0	1	-1	nt	nt
Cc1sc2ncnc(SCC(=O)NCC(C)C)c2c1C	1	0	-2	2	-4	nt
Nn1cnn(Cc2ccccc2)c1=S	0	88*	1	6	0	32
COc1ccc(NC(=O)NC23CC4(C)CC(C)(CC(C)(C4)C2)C3)cc1	-2	76*	0	4	-5	39
O=C(COc1ccccc1F)Nc1nnc(-c2ccncc2)s1	-6	0	0	2	1	nt
COc1ccc(S(=O)(=O)NCCC(=O)NC2CCCCCCC2)cc1	-1	81*	-1	0	0	21
CCCCC(=O)N/N=C/c1ccc(-c2ccc([N+](=O)[O-])cc2)o1	-18	6	1	1	-8	nt
O=Cc1ccc2noc(-c3ccc(F)cc3)c2c1	-1	82*	0	-6	3	2
COc1ccc(NC(=O)CNS(=O)(=O)c2ccc(Cl)cc2)cc1	-10	1	0	10	4	nt
NC(=O)C1CCN(c2ncc(C(F)(F)F)cc2Cl)CC1	-11	1	0	-1	-3	nt
COc1ccc(NC(=O)CSc2nnc(-c3ccncc3)n2C)cc1	3	3	1	0	2	nt
Cc1nc(NC(=O)/C=C/c2ccccc2)n[nH]1	8	0	0	-2	-3	nt
Cc1ccc(Nc2nc(OC(C(F)(F)F)C(F)(F)F)nc(N3CCOCC3)n2)cc1	-11	88*	2	3	-2	2
Cc1cc(C)cc(-c2nnc(SCC(=O)N3CCN(C(=O)c4ccco4)CC3)o2)c1	-3	85*	-1	-7	-1	24
COc1ccc(NC(=O)C(C)N2C(=O)c3ccccc3C2=O)cc1S(=O)(=O)N1CCOCC1 (centres undefined)	-14	2	0	0	-2	nt
O=c1/c(=C\c2ccc(F)cc2)sc2n1CCCN=2	4	76*	2	-1	-1	0
O=C(O)/C=C/S(=O)(=O)c1ccc2ccccc2c1	17	1	1	0	nt	nt
O=C(Nc1ccc(F)cc1)Nc1ccc(N2CCCC2)c(S(=O)(=O)Nc2ccccc2Cl)c1	-11	76*	0	2	2	72*
CCOC(=O)N1CCN(c2c(-c3ccc(C(C)C)cc3)c(=O)c2=O)CC1	-5	-1	0	-2	-2	nt
CCC1(c2ccccc2)C(=O)NCNC1=O	1	75*	1	1	-7	4
COc1ccccc1/C=C\C(=O)NCC(=O)N/N=C(\C)Cc1ccccc1	15	0	-1	0	nt	nt
CC(=O)Nc1ccc(S(=O)(=O)NCC2CCC(C(=O)NC(C)c3ccc4c(c3)OCCO4)CC2)cc1 (centres undefined)	-5	4	1	0	-1	nt
CC(C)(C)NC(=O)Cn1nnc(-c2ccc(Cl)cc2)n1	5	84*	0	0	-6	2
Cc1cc(C(=O)N/N=C/c2cccs2)n[nH]1	-5	82*	1	20	-2	2
O=S(=O)(CC(CN1CCCC1)N1CCCC1)c1ccc2ccccc2c1 (centres undefined)	2	82*	-1	-11	0	46
SMILES	Rad51 HR inh	zVAD death inh	PERK inhibitor	TNF necrop inh	HMGR II inh	zVAD necrop conf
CC(=O)c1cnc2cc(-c3ccc(C)cc3)nn2c1C	-2	1	-1	-2	1	nt
CC1(C)CC(=O)C=C(NCCO)C1	8	-1	3.1*	0	-6	nt
COCC(C)n1c(C)cc(C(=O)CSc2ncccn2)c1C (centres undefined)	-5	0	0	1	-1	nt
Cc1ccccc1-c1nn(-c2ccc(F)cc2F)cc1CNCCCN(C)C	nt	5	2	1	-7	nt
Cc1nc2ccc(C(=O)N3c4ccccc4CC3C)cc2s1 (centres undefined)	-2	3	0	-5	-2	nt
C/C(=N\OCc1ccc(C#N)cc1)c1cc2ccccc2o1	3	78*	1	1	nt	1
C(=N\Nc1ccccn1)/c1ccc2c(c1)OCCO2	32	83*	1	19	-4	2
O=C(CSc1nnc(COc2ccccc2)o1)N1CCOCC1	7	1	2	0	4	nt
COc1ccc(-c2oc3ncnc(NCCCN4CCOCC4)c3c2-c2ccc(OC)cc2)cc1	9	77*	-1	-6	-5	0
CCCNC(=O)c1ccc2c(c1)ncn2-c1cc(C)cc(C)c1	-39	76*	0	5	-2	2
Cc1ccc(C(O)P(=O)(OCc2ccccc2)c2ccc(N(C)C)cc2)cc1 (centres undefined)	nt	0	-1	-3	nt	nt
Cc1cccc(S(=O)(=O)N2CCC(CO)(Cc3ccccc3)CC2)c1	-4	1	0	2	-1	nt
COc1ccc(NC(=O)Nc2nnc(C(C)C)s2)cc1	-5	95*	0	-2	1	3
CCOC(=O)CC(=O)CSc1n[nH]c(=O)[nH]c1=O	nt	1	1	1	nt	nt
O=C(O)CCC(=O)Nc1ccc(Oc2ncnc3cc(Cl)ccc23)nc1	13	2	2	1	nt	nt
COC(=O)CCCC1=CC2=CC(=O)C(C)(OC(=O)c3cccs3)C(=O)C2=CN1C1CC1 (centres undefined)	-4	0	nt	0	nt	nt
CCN1CCN(Cc2ccc(NC(=O)c3ccc(C)c(NC(=O)c4csc(-c5ccncc5)n4)c3)cc2C(F)(F)F)CC1	3	84*	nt	-4	nt	81*
COc1ccc2[nH]c(C)cc(=O)c2c1	1	-1	1	0	-1	nt
COc1ccc(NC(=S)NNC(=S)Nc2cccc(C(F)(F)F)c2)cc1	18	77*	0	0	nt	6
O=C(NC12CC3CC(CC(C3)C1)C2)c1ccc(-c2ccc(Br)cc2)o1	-6	80*	1	3	-9	35
CC(C)(C)n1nc(-c2ccc(F)cc2)c2c(N)ncnc21	9	79*	-1	3	-4	41
O=C(Nc1ccc(-c2csc(Nc3cccc(C(F)(F)F)c3)n2)cc1)c1ccccc1	-3	83*	nt	8	nt	38
COc1ccc(-c2cc(C(=O)Nc3cc(OC)cc(C(=O)Nc4cccc(C(F)(F)F)c4)c3)[nH]n2)cc1	1	79*	nt	2	nt	3

High-throughput results as filed in PubChem.
